The values that follow come from ChEMBL document CHEMBL3351346, “Design, synthesis, structure-function relationship, bioconversion, and pharmacokinetic evaluation of ertapenem prodrugs” (J Med Chem, 2014).

As a reminder, the AUC is concentration integrated over time. In general, AUC(0-t) refers to the area under the concentration-time curve up to a stated or last time point. Low readings indicate low exposure, high ones high exposure.

The test system of data set [1] is Rattus norvegicus. The experiment in a line: AUC (0 to 8 hrs) in fasted Sprague-Dawley rat assessed as ertapenem level at 7.4 mg/kg dosed through intraduodenal route by LC-MS/MS method. In kind it is ADME, organism-based, Plasma. On the set-up: time < 8 hr, dose 7.4 mg/kg, route intraduodenal. Conditions: in vivo, other. The method in brief: (§1)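 Prodrugs were given intraduodenally to bypass stomach acid. Plasma was sampled at intervals over 8 h, and parent prodrug, the two monoester metabolites and ertapenem were quantified by LC-MS/MS. The lower limit of quantitation was 5 nM. AUC(0–8) was used, and it differed from AUC(0–∞) by ±20%. Vehicles were 30% Captisol or 0.5% methylcellulose, as solution or suspension depending on compound.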

Data set [2] relates to Rattus norvegicus. In words: Oral bioavailability in fasted Sprague-Dawley rat assessed as ertapenem and monoetser metabolites level at 7.4 mg/kg dosed through intraduodenal route by LC-MS/MS method. In kind it is ADME, organism-based. The following applies: in vivo. In a few lines:
(§2)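 Total absorption followed intraduodenal dosing with LC-MS/MS of plasma over 8 h. It was calculated as the combined dose-normalized AUC of circulating parent prodrug, ertapenem and two monoesters, divided by dose-normalized AUC of ertapenem given iv. Vehicle was 30% Captisol or 0.5% methylcellulose.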

A short description of data set [3]: Stability in pH 2.0 simulated gastric fluid assessed as compound degradation to beta-lactam ring open products at 1 uM after 60 mins by LC-MS/MS method. Type of data set: ADME. The following applies: read-out: Drug degradation. In a few lines: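 Incubation was in simulated gastric fluid (SGF, pH 2.0) for 60 min, with loss to the β-lactam ring-opened product measured by LC-MS/MS.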

Data set [4] in a line: Stability in pH 7.4 phosphate buffer assessed as compound remaining at 50 uM after 3 hrs by LC-MS/MS method. In kind it is physicochemical. The following applies: read-out: Stability.
A short description of data set [5]: Stability in rat plasma assessed as compound remaining at 50 uM at 37 degC after 60 mins by LC-MS/MS method. Type of data set: ADME, cell-free. Conditions: read-out: Stability. In a few lines: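 Prodrugs were incubated in rat or human plasma for 60 min. Disappearance of prodrug and concomitant appearance of ertapenem were followed by LC-MS/MS, and in selected cases monoesters from partial hydrolysis were also monitored. Ertapenem itself was incubated the same way as a control.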

In data set [6] the test system is Rattus norvegicus. In words: Oral bioavailability in fasted Sprague-Dawley rat assessed as ertapenem level at 7.4 mg/kg dosed through intraduodenal route by LC-MS/MS method. Type of data set: ADME, organism-based. Conditions: in vivo. In a few lines: (§3)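 After intraduodenal dosing, plasma over 8 h was analysed by LC-MS/MS. Bioavailability was calculated as dose-normalized AUC of ertapenem formed from the prodrug divided by dose-normalized AUC of ertapenem dosed iv. Vehicle was 30% Captisol or 0.5% methylcellulose.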

The test system of data set [7] is Rattus norvegicus. The experiment in a line: AUC (0 to 8 hrs) in fasted Sprague-Dawley rat at 7.4 mg/kg dosed through intraduodenal route by LC-MS/MS method. Type of data set: ADME, organism-based, Plasma. Set-up: time < 8 hr, dose 7.4 mg/kg, route intraduodenal. Conditions: in vivo, other, BLD = below limit of detection. In a few lines:
as §1

Data set [8] can be described thus: Stability in pH 6.5 simulated gastrointestinal fluid assessed as compound remaining at 50 uM after 3 hrs by LC-MS/MS method. In kind it is ADME. The following applies: read-out: Stability. The method in brief: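 Compounds at 50 μM were incubated in fasted-state simulated intestinal fluid (FaSSIF, pH 6.5) for over 3 h. Percent remaining was determined by LC-MS/MS.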

Data set [9] in a line: AUC (0 to 8 hrs) in fasted Sprague-Dawley rat at 4.41 mg/kg dosed through intraduodenal route by LC-MS/MS method. Type of data set: ADME, organism-based. Set-up: time < 8 hr, dose 4.41 mg/kg, route intraduodenal. The following applies: plasma. The method in brief:
as §1

Data set [10] has as its system Rattus norvegicus. The experiment in a line: AUC (0 to 8 hrs) in fasted Sprague-Dawley rat assessed as 8-OH, benzoate ester level at 4.41 mg/kg dosed through intraduodenal route by LC-MS/MS method. In kind it is ADME, organism-based, Plasma. On the set-up: time < 8 hr, dose 4.41 mg/kg, route intraduodenal. Conditions: in vivo, other. The method in brief:
as §1

Data set [11] concerns Canis familiaris. In words: Oral bioavailability in fasted Beagle dog assessed as ertapenem level at 10 mg/kg dosed through intraduodenal route by LC-MS/MS method. In kind it is ADME, organism-based, Canis lupus familiaris. The following applies: in vivo. The method in brief:
as §3

Data set [12] has as its system Rattus norvegicus. In words: Oral bioavailability in fasted Sprague-Dawley rat assessed as ertapenem level at 4.41 mg/kg dosed through intraduodenal route by LC-MS/MS method. Type of data set: ADME, organism-based. Conditions: in vivo. In a few lines: as §3
Data set [13] has as its system Canis familiaris. In words: AUC (0 to 8 hrs) in fasted Beagle dog at 10 mg/kg dosed through intraduodenal route by LC-MS/MS method. In kind it is ADME, organism-based, Canis lupus familiaris, Plasma. The following applies: in vivo, other, 8 h. On the set-up: time < 8 hr, dose 10 mg/kg, route intraduodenal. In a few lines: as §1
Data set [14] concerns Canis familiaris. The experiment in a line: AUC (0 to 8 hrs) in fasted Beagle dog assessed as 8-OH, benzoate ester level at 10 mg/kg dosed through intraduodenal route by LC-MS/MS method. Type of data set: ADME, organism-based, Canis lupus familiaris, Plasma. On the set-up: time < 8 hr, dose 10 mg/kg, route intraduodenal. The following applies: in vivo, other. The method in brief:
as §1

Data set [15] relates to Rattus norvegicus. The experiment in a line: AUC (0 to 8 hrs) in fasted Sprague-Dawley rat assessed as ertapenem level at 4.41 mg/kg dosed through intraduodenal route by LC-MS/MS method. The following applies: in vivo, other. On the set-up: time < 8 hr, dose 4.41 mg/kg, route intraduodenal. In kind it is ADME, organism-based, Plasma. The method in brief:
as §1

Data set [16] concerns Canis familiaris. The experiment in a line: Oral bioavailability in fasted Beagle dog assessed as assessed as ertapenem and monoetser metabolites level at 10 mg/kg dosed through intraduodenal route by LC-MS/MS method. In kind it is ADME, organism-based, Canis lupus familiaris. Conditions: in vivo. The method in brief:
as §2

Data set [17] relates to Rattus norvegicus. In words: AUC (0 to 8 hrs) in fasted Sprague-Dawley rat assessed as 8-OH, C-3 ester level at 4.41 mg/kg dosed through intraduodenal route by LC-MS/MS method. The following applies: in vivo, other. In kind it is ADME, organism-based, Plasma. On the set-up: time < 8 hr, dose 4.41 mg/kg, route intraduodenal. In a few lines:
as §1

Data set [18] relates to Rattus norvegicus. The experiment in a line: Oral bioavailability in fasted Sprague-Dawley rat assessed as ertapenem and monoetser metabolites level at 4.41 mg/kg dosed through intraduodenal route by LC-MS/MS method. Type of data set: ADME, organism-based. Conditions: in vivo. The method in brief: as §2
For data set [19], the system named is Canis familiaris. In words: AUC (0 to 8 hrs) in fasted Beagle dog assessed as 8-OH, C-3 ester level at 10 mg/kg dosed through intraduodenal route by LC-MS/MS method. Type of data set: ADME, organism-based, Canis lupus familiaris, Plasma. Set-up: time < 8 hr, dose 10 mg/kg, route intraduodenal. The following applies: in vivo, other. The method in brief: as §1

SMILES strings stand for the structures.

For the compound `Cc1oc(=O)oc1COC(=O)C1=C(S[C@@H]2CN[C@H](C(=O)Nc3cccc(C(=O)OCc4oc(=O)oc4C)c3)C2)[C@H](C)[C@@H]2[C@@H]([C@@H](C)O)C(=O)N12`, the AUC in the data set on Rattus norvegicus [1] is 0.3 µM·h; in the data set on Rattus norvegicus [7], “BLD”. Also, the F with Rattus norvegicus [2] and in the data set on Rattus norvegicus [6] was 0.8% throughout. Further, the degraded at 1 h, 1 µM in [3] is above 25%. In addition, the remaining at 3 h, 50 µM in [4] and in data set [8] was above 95% in each case. For the same compound, the remaining at 1 h, 50 µM in data set [5] was 0%.
For `CCOC(=O)C1=C(S[C@@H]2CN[C@H](C(=O)Nc3cccc(C(=O)OCC)c3)C2)[C@H](C)[C@@H]2[C@@H]([C@@H](C)O)C(=O)N12`, the AUC(0-t) at 8 h in [9] was 0.06 µM·h. The area under the curve (AUC) was 0.4 µM·h with Rattus norvegicus [10]; 5 µM·h with Canis familiaris [13]; 3.3 µM·h with Canis familiaris [14]; 1.5 µM·h in the data set with Rattus norvegicus [15]; 0.1 µM·h in the data set with Rattus norvegicus [17]; 2.2 µM·h in the data set on Canis familiaris [19]. Further, the F amounted to 18.1% in the data set on Canis familiaris [11], 5% with Rattus norvegicus [12], 31.3% in the data set on Canis familiaris [16] and 6.6% in the data set on Rattus norvegicus [18]. The degraded at 1 h, 1 µM in [3] was above 25%. In addition, the remaining at 3 h, 50 µM in [4] and in [8] was above 95% in each case.
